Test [1] deals with T1, UDP-3-O-acyl-N-acetylglucosamine deacetylase (Escherichia coli K-12) (UniProt P0A725).
T1 sequence (whole entry): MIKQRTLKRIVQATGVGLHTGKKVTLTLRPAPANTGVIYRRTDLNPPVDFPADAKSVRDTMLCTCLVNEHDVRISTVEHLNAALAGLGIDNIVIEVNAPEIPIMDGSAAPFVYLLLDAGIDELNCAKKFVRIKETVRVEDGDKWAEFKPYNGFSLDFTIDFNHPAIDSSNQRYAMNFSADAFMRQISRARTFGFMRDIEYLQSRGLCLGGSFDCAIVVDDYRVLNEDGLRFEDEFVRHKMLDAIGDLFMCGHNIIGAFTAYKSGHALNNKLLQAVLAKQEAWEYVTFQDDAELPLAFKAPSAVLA
The experiment in a line: Inhibition of Escherichia coli LpxC using UDP-3-O-[(R)-3-hydroxymyristoyl]-N-acetylglucosamine as substrate up to 200 uM incubated for 30 mins prior to enzyme addition by fluorescence assay. In outline: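 Purified E. coli LpxC (stored in 50 mM Bis/Tris pH 6.0, 150 mM NaCl). 40 mM MES pH 6.0 with 25 µM substrate, 80 µM DTT, 0.02% Brij 35; inhibitors in DMSO, 0.2 nM–200 µM, 30 min at 37 °C shaking before adding 500 ng enzyme. Stopped with NaOH, neutralized with acetic acid; product derivatized with o-phthaldialdehyde-2-mercaptoethanol in borax, fluorescence ex 340/em 460 nm. IC50 converted to Ki by Cheng-Prusoff (KM 4 µM); mean ± SD, n=3.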

The subject of test [2] is Escherichia coli. In words: Antimicrobial activity against Escherichia coli BL21(DE3) at 10 mM after overnight incubation by agar disc diffusion method. The test is classed as functional. The settings on record: read-out: DIZ. In a few lines: (§1)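 Strains grown overnight in LB broth at 37 °C, 200 rpm; 150 µL overnight suspension spread on LB agar. 15 µL of compound (10 mM stock in DMSO) applied to 6 mm filter paper discs; DMSO negative and CHIR-090 positive controls. Plates incubated overnight at 37 °C; zone of inhibition diameter measured, mean ± SD of three independent experiments.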
Background: In agar diffusion tests the substance spreads into inoculated agar from a disc or well.

Test [3] deals with T2, UDP-3-O-acyl-N-acetylglucosamine deacetylase (Escherichia coli K-12, UniProt P0A725).
T2 sequence (P0A725 whole entry): T1 sequence (whole entry)
In words: Inhibition of Escherichia coli LpxC using UDP-3-O-[(R)-3-hydroxymyristoyl]-N-acetylglucosamine as substrate incubated for 30 mins prior to enzyme addition by fluorescence assay.

Test [4] deals with Escherichia coli. In words: Antimicrobial activity against Escherichia coli D22 at 10 mM after overnight incubation by agar disc diffusion method. It counts as functional. The settings on record: read-out: DIZ. In outline: as §1

Each structure is given as a SMILES string. Active and inactive are the calls of the source. No cut-off for these calls is given here.

Turning to `O=C(CO[C@H](CO)c1ccc(Br)cc1)NO`, in test [1], the inhibition entry is “inactive”. Moreover, the zone of inhibition at 10000 µM with Escherichia coli [2] and in the test on Escherichia coli [4] was under 6 mm throughout. In addition, in test [3], the IC50 (as a rule, the concentration that gives 50% inhibition) is over 200 µM.

`O=C(NO)[C@H](CO)O[C@H](CO)c1ccc(C#Cc2ccc(CN3CCOCC3)cc2)cc1`: the zone of inhibition at 10000 µM in the test on Escherichia coli [2] came to 9 mm. In addition, in test [3], the IC50 stood at 2.6 µM and the inhibitory constant (Ki) (as a rule, a measure of affinity in units of concentration, obtained from inhibition or displacement) was 0.358 µM. In addition, the zone of inhibition at 10000 µM in the test on Escherichia coli [4] was determined as 20.8 mm.

For `O=C(COCc1ccc(C#Cc2ccc(CN3CCOCC3)cc2)cc1)NO`, the zone of inhibition at 10000 µM was 16.5 mm in the test on Escherichia coli [2] and 20.3 mm with Escherichia coli [4]. The IC50 in test [3] was found to be 10.5 µM. Besides, affinity in test [3] was put at a Ki of 1.45 µM.

For `C#Cc1ccc([C@@H](CO)OCC(=O)NO)cc1`, in test [1], the inhibition entry is “inactive”. The zone of inhibition at 10000 µM with Escherichia coli [2] and in the test with Escherichia coli [4] was under 6 mm each time. In addition, in test [3], the concentration for half-maximal inhibition (IC50) is over 200 µM.

On to `O=C(CO[C@H](CO)c1ccc(C#Cc2ccc(CN3CCOCC3)cc2)cc1)NO`, for which, in the test on Escherichia coli [2], the zone of inhibition at 10000 µM was determined as 13.4 mm. For the same compound, in test [3], the IC50 was 0.69 µM and the affinity, expressed as Ki, was 0.095 µM. Further, the zone of inhibition at 10000 µM with Escherichia coli [4] is 21.2 mm.

`C[Si](C)(C)C#Cc1ccc([C@H](CO)OCC(=O)NO)cc1`: the zone of inhibition at 10000 µM in the test on Escherichia coli [2] turned out to be 7.1 mm; in the test with Escherichia coli [4], 7.2 mm. Moreover, the IC50 in test [3] was over 200 µM.

For the compound `C[Si](C)(C)C#Cc1ccc([C@@H](CO)OCC(=O)NO)cc1`, the inhibition result in test [1] was “inactive”. The zone of inhibition at 10000 µM in the test on Escherichia coli [2] is under 6 mm; in the test with Escherichia coli [4], 7.5 mm. This compound also registered a 50% inhibitory concentration (IC50) in test [3] of over 200 µM.

Take `O=C(CO[C@@H](CO)c1ccc(C#Cc2ccc(CN3CCOCC3)cc2)cc1)NO`: the zone of inhibition at 10000 µM in the test with Escherichia coli [2] worked out at 8.7 mm. Besides, in test [3], half-maximal inhibition (IC50) required 198 µM and the inhibition constant (Ki) worked out at 27.3 µM. In addition, the zone of inhibition at 10000 µM in the test on Escherichia coli [4] worked out at 12.3 mm.

Take `O=C(NO)[C@H]1O[C@@H](c2ccc(C#Cc3ccc(CN4CCOCC4)cc3)cc2)[C@@H](O)[C@H]1O`: the zone of inhibition at 10000 µM was under 6 mm with Escherichia coli [2] and 13.1 mm in the test on Escherichia coli [4]. Further, the half-inhibitory concentration (IC50) in test [3] is over 200 µM.

As to `O=C(CO[C@@H](CO)c1ccccc1)NO`, the zone of inhibition at 10000 µM with Escherichia coli [2] and in the test with Escherichia coli [4] was under 6 mm in each case. In addition, in test [3], the concentration for half-maximal inhibition (IC50) was over 200 µM.

For the compound `O=C(CO[C@H](CO)c1ccccc1)NO`, the zone of inhibition at 10000 µM in the test on Escherichia coli [2] and in the test with Escherichia coli [4] was under 6 mm throughout. In test [3], the 50% inhibitory concentration (IC50) is over 200 µM.

Turning to `O=C(CO[C@@H](CO)c1ccc(Br)cc1)NO`, the zone of inhibition at 10000 µM in the test with Escherichia coli [2] and with Escherichia coli [4] was under 6 mm in each case. Also, the IC50 in test [3] was over 200 µM.

As for `O=C(CO[C@H](CO)c1ccc(C#Cc2ccccc2)cc1)NO`, the results for the zone of inhibition at 10000 µM in the test with Escherichia coli [2] and in the test with Escherichia coli [4] were 9.5 mm and 20.5 mm, respectively. In addition, in test [3], the IC50 turned out to be 0.48 µM. In test [3], this compound came in with an inhibitory constant (Ki) of 0.066 µM.

On to `O=C(COCc1ccc(C#Cc2ccccc2)cc1)NO`, for which the zone of inhibition at 10000 µM in the test with Escherichia coli [2] was 10.6 mm; in the test with Escherichia coli [4], 13.2 mm. The IC50 in test [3] is over 200 µM.

As to `C#Cc1ccc([C@H](CO)OCC(=O)NO)cc1`, the zone of inhibition at 10000 µM in the test on Escherichia coli [2] and in the test on Escherichia coli [4] was under 6 mm in each case. For the same compound, in test [3], the IC50 was over 200 µM.

As to `C[C@@H](O)[C@H](NC(=O)c1ccc(C#Cc2ccc(CN3CCOCC3)cc2)cc1)C(=O)NO`, the zone of inhibition at 10000 µM with Escherichia coli [2] stood at 24.6 mm; with Escherichia coli [4], 30.3 mm.

With `O=C(CO[C@@H](CO)c1ccc(C#Cc2ccccc2)cc1)NO`, the zone of inhibition at 10000 µM in the test on Escherichia coli [2] is 9.1 mm; in the test with Escherichia coli [4], 13 mm. In test [3], this compound displayed an IC50 of 31.6 µM. In addition, the Ki in test [3] amounted to 4.4 µM.

(Values after ChEMBL document CHEMBL3102822, “Synthesis, biological evaluation and molecular docking studies of benzyloxyacetohydroxamic acids as LpxC inhibitors” (Bioorg Med Chem, 2014).)
